Published values of several laboratories.
Protocols differ between the studies behind these lines.
Target: Serine/threonine-protein kinase RIO1 (RIOK1, Homo sapiens, UniProt Q9BRS2)
Sequence (Q9BRS2 1-568, as in one of the studies): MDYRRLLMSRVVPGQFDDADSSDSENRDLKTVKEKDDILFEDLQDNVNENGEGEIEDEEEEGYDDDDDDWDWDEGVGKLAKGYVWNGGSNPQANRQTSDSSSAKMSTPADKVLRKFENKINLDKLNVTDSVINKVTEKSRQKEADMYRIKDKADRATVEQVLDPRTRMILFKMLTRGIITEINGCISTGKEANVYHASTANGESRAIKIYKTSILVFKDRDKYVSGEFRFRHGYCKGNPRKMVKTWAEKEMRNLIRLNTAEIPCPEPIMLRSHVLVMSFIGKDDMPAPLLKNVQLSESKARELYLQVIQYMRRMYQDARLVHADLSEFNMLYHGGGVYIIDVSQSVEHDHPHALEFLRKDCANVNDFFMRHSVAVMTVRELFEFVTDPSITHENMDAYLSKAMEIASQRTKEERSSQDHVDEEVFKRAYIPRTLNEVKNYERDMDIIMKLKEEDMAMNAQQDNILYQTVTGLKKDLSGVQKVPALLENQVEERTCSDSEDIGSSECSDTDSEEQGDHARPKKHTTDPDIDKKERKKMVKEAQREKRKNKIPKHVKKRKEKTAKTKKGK

SMILES	test	setting	remaining binding [%]
COc1ncc2cc3ccccc3nc2c1C#N	cell-free assay, competition with immobilised ligand	5 µM	93
Nc1ncc2c(n1)-c1c([nH]c3ccc(C#CC4CC4)cc13)CCCC2	binding, competition with immobilised ligand	1 µM	80
CN(C)c1nccc(-c2cnn3ncccc23)n1	binding	1 µM	100
COc1cnc(Nc2cccc(S(N)(=O)=O)c2)nc1N1CCN(c2ccccc2)CC1	binding, competition with immobilised ligand	1 µM	73
C[C@@H]1CCN(c2nccc(-c3cnn4ncccc34)n2)C1	binding	1 µM	75
Cc1cnc(Nc2ccc(C(=O)N3CCC(N4CCCC4)CC3)cc2)nc1-c1cc2ccccc2s1	binding, competition with immobilised ligand	1 µM	0
FC(F)(F)Oc1cccc(-c2cnc3ccc(-c4ccncc4)nn23)c1	cell-free assay, competition with immobilised ligand	5 µM	17
CCC(=N\O)/C(C)=C/c1ccc(F)cc1	cell-free assay, competition with immobilised ligand	1 µM	80
CN(C)c1ncc(F)c(-c2cnn3ncccc23)n1	binding	1 µM	100
O=C(NCCCN1CCOCC1)c1ccc(Nc2ncc(Cl)c(-c3ccc(Cl)s3)n2)cc1	binding, competition with immobilised ligand	1 µM	0.05
CN(C)C(=O)Cn1cc(-c2nc(C3(c4ccc(-c5cnc(N)nc5)cc4)CC3)no2)cn1	cell-free assay, competition with immobilised ligand	1 µM	100
N[C@@H]1CCN(c2nccc(-c3cnn4ncccc34)n2)C1	binding	1 µM	96
C=CC(=O)N1CCC(C(=O)NCC(=O)N2CCN(c3nc(-c4cnc(N)nc4C(F)F)nc(N4CCOCC4)n3)CC2)CC1	binding, competition with immobilised ligand	1 µM	98
O=C(NCC1CCOCC1)c1n[nH]cc1NC(=O)c1c(F)cccc1F	binding, competition with immobilised ligand	1 µM	88
O=S(=O)(NC1CCC(c2cc(F)ccc2F)(S(=O)(=O)c2ccc(Cl)cc2)CC1)C(F)(F)F (stereo not shown)	cell-free assay, competition with immobilised ligand	1 µM	98
F[C@@H]1CCN(c2nccc(-c3cnn4ncccc34)n2)C1	binding	1 µM	93
Cn1cc(Cl)c2c(Oc3c(F)cc(Nc4cc(Cl)nc(N)n4)cc3F)ccnc21	cell-free assay, competition with immobilised ligand	0.1 µM	100
CN(CCCC(F)(F)F)c1nccc(-c2cnn3ncccc23)n1	binding	1 µM	100
N#Cc1ccc(Nc2ccc3[nH]c(=O)[nH]c3c2)c(Cl)c1	cell-free assay, competition with immobilised ligand	1 µM	100
c1cnn2ncc(-c3ccnc(N4CCC45COC5)n3)c2c1	binding	1 µM	36
O=C(c1ccc(Nc2ncc(Cl)c(-c3ccc(Cl)s3)n2)cc1)N1CCC(N2CCCC2)CC1	binding, competition with immobilised ligand	1 µM	0
COc1ccc2cc(OCC3(C(=O)O)CN(C(=O)c4ccc(F)cc4)C3)ccc2c1	cell-free assay, competition with immobilised ligand	1 µM	100
